The source made the active and inactive calls. No cut-off for these calls is given here. *1 amine or outer side, *2 acyl side, *3 side chain or, on linkers, in order; H or OH if unused. Where a SMILES comes first, the peptide text is derived from it. Bridges are numbered along the chain shown (N, C = ends). [ ]: non-standard residue; d: D form. The star is where a group is joined. dLeu(3R-OH) = CC(C)[C@@H](O[*:3])[C@@H](N[*:1])C(=O)[*:2]; Gln(3S,4R-Me2) = C[C@H]([C@H](N)C(=O)O)[C@@H](C)C(N)=O; dTyr(βR-OMe) = CO[C@H](c1ccc(O)cc1)[C@@H](N)C(=O)O; Pip(4S-Cl) = O=C(O)[C@@H]1C[C@@H](Cl)CCN1; X1 = CCC(C)/C=C(C)/C=C\C(O)C(C)(O)C(=O)*; Abu(3R-NH2) = C[C@@H](N)[C@H](N)C(=O)O; NMeT = CN[C@H](C(=O)O)[C@@H](C)O
What was measured:
[1] = system: Human immunodeficiency virus 1; test: Inhibition of HIV LAV in BSC1 cells after 2.5 hrs by cell fusion assay; assay type: functional, organism-based; conditions: Human immunodeficiency virus 1, LAV, BSC-1, 2.5 h
HCT-116 = test: Cytotoxicity against human HCT116 cells by MTT assay; assay type: functional, cell-based
Summary of the method: (§1)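 MTT kit assay. Cells seeded at 2 × 10^4/well, adhered 18 h, then exposed for 3 h (fusion-assay conditions) or 24 h (neutralization-assay conditions). Medium then replaced or diluted 3-fold with fresh growth medium, followed by 72 h further culture. Viability read at A570 after MTT.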

[2] = Cytotoxicity against african green monkey BSC1 cells after 3 hrs by MTT assay; assay type: cell-based; conditions: chlorocebus aethiops, bsc-1, 3 h; summary of the method: as §1
Escherichia coli = test: Antimicrobial activity against Escherichia coli ATCC 8739 at 25 ug per disk after 18 hrs by disk diffusion method; assay type: functional, organism-based
Summary of the method: (§2)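 Modified disk diffusion. Bacteria: 500 µL of 24 h culture in 100 mL Antibiotic Medium 2 with 1% agar at 55 °C; C. albicans in Sabouraud dextrose agar at 55 °C. 10 mL seeded agar poured per dish, cooled 1 h. Compounds applied at 1–25 µg; zones of inhibition measured after 18 h at 37 °C.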

Pseudomonas aeruginosa = test: Antimicrobial activity against Pseudomonas aeruginosa ATCC 15442 at 25 ug per disk after 18 hrs by disk diffusion method; assay type: functional, organism-based; summary of the method: as §2
Staphylococcus aureus = test: Antimicrobial activity against Staphylococcus aureus ATCC 25923 at 25 ug per disk after 18 hrs by disk diffusion method; assay type: functional, organism-based; summary of the method: as §2
[3] = system: Human immunodeficiency virus 1; test: Inhibition of HIV HXB2 in TZM-bl cells after 48 hrs by neutralization assay; assay type: functional, organism-based; conditions: Human immunodeficiency virus 1, HXB2, TZM-bl
Summary of the method: (§3)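 Env-pseudotyped viral particles (HXB2, CXCR4-using; SF162, CCR5-using) added with varying inhibitor concentrations (in H2O or 20% EtOH in H2O) to TZM-bl cells (CD4, CXCR4, CCR5) after overnight plating at 37 °C. Luciferase luminescence (RLU) read after 48 h at 37 °C. Duplicate or triplicate, on at least two different days.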

[4] = system: Human immunodeficiency virus 1; test: Inhibition of HIV SF162 in TZM-bl cells after 48 hrs by neutralization assay; assay type: functional, organism-based; conditions: Human immunodeficiency virus 1, SF162, TZM-bl; summary of the method: as §3
[5] = Cytotoxicity against human TZM-bl cells after 24 hrs by MTT assay; assay type: functional, cell-based; summary of the method: as §1
Bacillus subtilis [6] = test: Antimicrobial activity against Bacillus subtilis ATCC 49343 at 1 ug per disk after 18 hrs by disk diffusion method; assay type: functional; conditions: ATCC 49343, 18 h, read-out: IZ
Summary of the method: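 Modified disk diffusion: 24 h bacterial culture seeded (500 µL per 100 mL) into Antibiotic Medium 2 with 1% agar at 55 °C, 10 mL poured into square dishes, cooled 1 h. Compound applied to disks (1–25 µg range tested); chloramphenicol 10 µg disk as control. Incubated 37 °C, 18 h; inhibition zone diameters measured.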

Candida albicans = test: Antifungal activity against Candida albicans ATCC 90027 at 5 ug per disk after 18 hrs by disk diffusion method; assay type: functional; conditions: ATCC 90027, 18 h, read-out: IZ; summary of the method: as §2
Bacillus subtilis [7] = test: Antimicrobial activity against Bacillus subtilis ATCC 49343 at 5 ug per disk after 18 hrs by disk diffusion method; assay type: functional, organism-based; summary of the method: as §2

| Structure (SMILES) | IC50 [1] [nM] | IC50 (HCT-116) [nM] | Activity [2] | Activity (Escherichia coli) | Activity (Pseudomonas aeruginosa) | Activity (Staphylococcus aureus) | IC50 [3] [nM] | IC50 [4] [nM] | IC50 [5] [nM] | zone of inhibition at 1 µg/disc (Bacillus subtilis [6]) [mm] | zone of inhibition at 5 µg/disc (Candida albicans) [mm] | Activity (Bacillus subtilis [7]) |
| --- | --- | --- | --- | --- | --- | --- | --- | --- | --- | --- | --- | --- |
| CCC(C)/C=C(C)/C=C\C(O)C(C)(O)C(=O)NCC(=O)N[C@H](C(=O)N[C@H](C(=O)N[C@H](C(=O)N[C@H]1C(=O)N[C@H](COC)C(=O)NCC(=O)N[C@@H](C)C(=O)N(C)[C@@H]([C@@H](C)O)C(=O)N[C@H]([C@H](OC)c2ccc(O)cc2)C(=O)N2CCCC[C@H]2C(=O)O[C@@H]1C(C)C)[C@@H](C)[C@@H](C)C(N)=O)[C@@H](C)N)[C@@H](C)O (stereo not given in full) [PAPUAMIDE A] | 73 | 3500 | Non-toxic | inactive | inactive | inactive |  |  |  |  |  |  |
| CCC(C)/C=C(C)/C=C\C(O)C(C)(O)C(=O)NCC(=O)N[C@H](C(=O)N[C@H](C(=O)N[C@H](C(=O)N[C@H]1C(=O)N[C@H](COC)C(=O)NCC(=O)N[C@@H](C)C(=O)N(C)[C@@H]([C@@H](C)O)C(=O)N[C@H]([C@H](OC)c2ccc(O)cc2)C(=O)N2CC[C@H](Cl)C[C@H]2C(=O)O[C@@H]1C(C)C)[C@@H](C)[C@@H](C)C(N)=O)[C@@H](C)N)[C@@H](C)O (stereo partly drawn) [MIRABAMIDE C] (X1-GT[Abu(3R-NH2)][Gln(3S,4R-Me2)][dLeu(3R-OH)][dS](Me)GA[NMeT][dTyr(βR-OMe)][Pip(4S-Cl)]; ester 5-C) | 1300 |  | Non-toxic | inactive | inactive | inactive | 144 | 1010 | 2200 | 9 | 9 |  |
| CCC(C)/C=C(C)/C=C\C(O)C(C)(O)C(=O)NCC(=O)N[C@H](C(=O)N[C@H](C(=O)N[C@H](C(=O)N[C@H]1C(=O)N[C@H](COC)C(=O)NCC(=O)N[C@@H](C)C(=O)N(C)[C@@H]([C@@H](C)O)C(=O)N[C@H]([C@H](OC)c2ccc(O[C@@H]3O[C@@H](C)[C@H](O)[C@@H](O)[C@H]3O)cc2)C(=O)N2CCCC[C@H]2C(=O)O[C@@H]1C(C)C)[C@@H](C)[C@@H](C)C(N)=O)[C@@H](C)N)[C@@H](C)O (stereo not given in full) [MIRABAMIDE D] | 3900 |  | Non-toxic | inactive | inactive | inactive | 189 | 1310 | 3900 | 9 |  |  |
| C/C=C(\NC(=O)[C@@H](NC(=O)CNC(=O)C(C)(O)C(O)/C=C\C(C)=C\C(C)CC)[C@@H](C)O)C(=O)N[C@H](C(=O)N[C@H]1C(=O)N[C@H](COC)C(=O)NCC(=O)N[C@@H](C)C(=O)N(C)[C@@H]([C@@H](C)O)C(=O)N[C@H]([C@H](OC)c2ccc(O[C@@H]3O[C@@H](C)[C@H](O)[C@@H](O)[C@H]3O)cc2)C(=O)N2CC[C@H](Cl)C[C@H]2C(=O)O[C@@H]1C(C)C)[C@@H](C)[C@@H](C)C(N)=O (stereo not given in full) [MIRABAMIDE B] | > 10000 |  | Non-toxic | inactive | inactive | inactive | > 50000 | > 50000 |  |  | 9 | Active |
| CCC(C)/C=C(C)/C=C\C(O)C(C)(O)C(=O)NCC(=O)N[C@H](C(=O)N[C@H](C(=O)N[C@H](C(=O)N[C@H]1C(=O)N[C@H](COC)C(=O)NCC(=O)N[C@@H](C)C(=O)N(C)[C@@H]([C@@H](C)O)C(=O)N[C@H]([C@H](OC)c2ccc(O[C@@H]3O[C@@H](C)[C@H](O)[C@@H](O)[C@H]3O)cc2)C(=O)N2CC[C@H](Cl)C[C@H]2C(=O)O[C@@H]1C(C)C)[C@@H](C)[C@@H](C)C(N)=O)[C@@H](C)N)[C@@H](C)O (stereo not given in full) [MIRABAMIDE A] | 41 | 2220 | Non-toxic | inactive | inactive | inactive | 140 | 400 | 1800 |  | 9 | Active |

— ChEMBL document CHEMBL1141334, “Mirabamides A-D, depsipeptides from the sponge Siliquariaspongia mirabilis that inhibit HIV-1 fusion” (J Nat Prod, 2007)
